Screening results from PubChem.
ERp5 inh – ERp5 (human) disulfide isomerase inhibition; AID 651711; Q15084; 0.05% of 350,000 active; ERp5 insulin aggregation, absorbance 650 nm, 90 min; inhibition, % at 9.99 µM;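 active means mean replicate inhibition above about 25%, with every replicate also reaching it, limit read from the data, passing the limit was not always enough; inconclusive means only one of those two criteria met; inactive means neither criterion met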
RAD52 anneal inh – inhibitors of human RAD52 DNA annealing | P43351 | recombinant RAD52 DNA annealing, FRET fluorescence | inhibition, % at 18.7 µM | 0.46% of 360,000 active;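 active means every replicate showing at least 50% inhibition; inconclusive means mean inhibition at least 50% but not in every replicate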
CAL PDZ FP-1 – blocks peptide binding to human CAL PDZ domain; 0.02% of 330,000 active; inhibition, % at 20 µM; purified CAL PDZ, TMR-peptide fluorescence polarization, 1 h; Q9HD26;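 active means highest replicate inhibition of at least 40%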
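material = purified tagged CAL PDZ domain construct (CerCALP) | buffer or medium = sodium phosphate/NaCl buffer pH 7.4 with TCEP, IgG, Thesit | reagent = TMR-labelled reporter peptide T*-PRC34 bound in PDZ groove | incubation = 1 h room-temperature incubation prior to read | measured by = fluorescence polarization (mP) | evaluation = percent inhibition from loss of millipolarization | control set = unlabelled peptide and DMSO controls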
RAD54 branch – inhibitors of human RAD54 branch migration. RAD54 Holliday junction branch migration, FAM/BHQ fluorescence. AID 602329. 0.14% of 360,000 active. inhibition, % at 10.4 µM. Q92698;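 active means mean normalized replicate activity at least 40 and at least half of replicates scoring 40 or more; inconclusive means only one of the two criteria met; inactive means mean below 40 and under half of replicates reaching 40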;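 further: inhibitors cause a drop in the FAM fluorescence signal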
CAL PDZ FP-2 – inhibitors of human CAL PDZ peptide binding | Q9HD26 | purified CAL PDZ, TMR-peptide fluorescence polarization, 1 h | inhibition, % at 24.9 µM | 0.92% of 300,000 active | AID 602252;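 active means mean inhibition of at least 30% with at least half of replicates also reaching 30%; inconclusive means no clear call, values can overlap the other calls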
PDI turbidity – inhibitors of human protein disulfide isomerase; P07237; PDI insulin aggregation turbidity, A650, 90 min; inhibition, % at 10 µM; 0.052% of 350,000 active;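 active means mean inhibition across replicates of 30% or more, whatever share of single replicates reach that level; inconclusive means mean inhibition below 30% while every single replicate reaches 30%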
Target sequence (P07237 whole entry, looked up): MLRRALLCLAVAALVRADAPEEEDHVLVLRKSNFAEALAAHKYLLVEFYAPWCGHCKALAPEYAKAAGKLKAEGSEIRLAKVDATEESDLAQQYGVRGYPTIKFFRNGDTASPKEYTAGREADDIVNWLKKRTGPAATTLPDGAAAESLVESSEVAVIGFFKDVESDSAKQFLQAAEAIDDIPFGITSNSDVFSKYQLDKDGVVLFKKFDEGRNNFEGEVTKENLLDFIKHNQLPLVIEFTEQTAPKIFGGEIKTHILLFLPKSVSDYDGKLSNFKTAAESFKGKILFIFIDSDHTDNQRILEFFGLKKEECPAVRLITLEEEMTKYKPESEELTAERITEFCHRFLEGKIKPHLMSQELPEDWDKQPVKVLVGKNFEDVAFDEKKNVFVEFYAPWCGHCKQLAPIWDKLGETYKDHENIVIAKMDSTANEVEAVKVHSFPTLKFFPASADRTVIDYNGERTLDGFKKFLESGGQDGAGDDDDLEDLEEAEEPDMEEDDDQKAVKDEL
DNA binder FP – binds DNA, flagging false RAD52 inhibitor hits; Salmon sperm DNA/acridine orange FP displacement, DNA binding; shares compounds with RAD52 anneal inh; AC50, µM; AID 652128; 8% of 1,000 active;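 active means fitted half-maximal concentration for signal loss at or below twice the highest dose tested, in every separate run, actives reach about 64 µM in these data; inconclusive means runs disagree, or flat partial signal loss, or poor fit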
Numbers stand for hits; ! = not confirmed by another sample. A selection: hits, their analogues and other compounds. The true share with any hit is near 1%.

For CC(NC(=O)c1ccccc1F)c1nnc(SCC(=O)NC2CCCC2)n1C (centres undefined) the results were ERp5 inh inactive, RAD52 anneal inh inactive, CAL PDZ FP-1 inactive, RAD54 branch inactive, CAL PDZ FP-2 inactive and PDI turbidity inactive.
For CCc1ccc2nc(N(CCCN(C)C)C(=O)c3ccc(S(=O)(=O)N4CCCc5ccccc54)cc3)sc2c1 the results were ERp5 inh inactive, RAD52 anneal inh 71, CAL PDZ FP-1 inactive, RAD54 branch inactive, CAL PDZ FP-2 inactive, PDI turbidity inactive and DNA binder FP inactive.
Screening COc1cccc2nc3c(C(=O)NCCN(C)C)cccc3cc12 returned ERp5 inh inactive, RAD52 anneal inh 81, CAL PDZ FP-1 inactive, CAL PDZ FP-2 inactive, PDI turbidity inactive and DNA binder FP 34µM.
COc1ccc(NC(=O)N2CCCCN3[C@H](CO)[C@@H](c4ccc(-c5ccccc5C)cc4)[C@H]3C2)cc1 was read as ERp5 inh inactive, RAD52 anneal inh inactive and RAD54 branch inactive.
`CN(C)CCNC(=O)c1cccc2[nH]c(-c3ccncc3)nc12` gave ERp5 inh inactive, RAD52 anneal inh 50, CAL PDZ FP-1 inactive, CAL PDZ FP-2 inactive, PDI turbidity inactive and DNA binder FP 52µM.
O=C(C[C@H]1C[C@H]2c3cc(NC(=O)CC4CC4)ccc3O[C@H]2[C@@H](CO)O1)NCCc1ccccc1 was read as ERp5 inh inactive, RAD52 anneal inh inactive and RAD54 branch inactive.
COc1ccc(-c2nnc3n2-c2ccccc2SC3)cc1OC was read as CAL PDZ FP-1 inactive, RAD54 branch inactive, CAL PDZ FP-2 inactive and PDI turbidity inactive.
`CCOC(=O)c1c(NC(C)=O)sc2c(OCCN(CC)CC)c(Br)ccc12` gave ERp5 inh inactive, RAD52 anneal inh 61, CAL PDZ FP-1 inactive, PDI turbidity inactive and DNA binder FP inactive.
`CCCCCCCCCCCCCCCC[n+]1ccccc1` gave ERp5 inh inactive, RAD52 anneal inh 93, CAL PDZ FP-1 inactive, RAD54 branch 55, CAL PDZ FP-2 inactive, PDI turbidity inconclusive and DNA binder FP inconclusive.
C[C@H](CO)N1C[C@H](C)[C@@H](CN(C)C(=O)CCCN(C)C)OCCCC[C@H](C)Oc2ccc(NC(=O)Nc3ccc4c(c3)OCO4)cc2C1=O was read as RAD54 branch inactive.
Screening C[C@H](CO)N1C[C@H](C)[C@H](CN(C)S(=O)(=O)c2ccc(F)cc2)OCCCC[C@H](C)Oc2ccc(NC(=O)Nc3ccccc3)cc2C1=O returned RAD54 branch inactive.
O=C(O)C[C@@H]1CC[C@@H](NC(=O)Nc2cc(F)ccc2F)[C@H](CO)O1 was read as ERp5 inh inactive, RAD52 anneal inh inactive and RAD54 branch inactive.
`C#CCOCCOCCOCCNc1nc(N2CCN(C(=O)[C@H](CCCCN)n3cc([C@@H](N)C(C)CC)nn3)CC2)nc(N2CCN(C(=O)[C@H](Cc3ccc(O)cc3)n3cc([C@@H](N)CC(C)C)nn3)CC2)n1` (some centres undefined) gave ERp5 inh inactive, RAD52 anneal inh 92, CAL PDZ FP-1 inactive, RAD54 branch inactive, CAL PDZ FP-2 inactive, PDI turbidity inactive and DNA binder FP inactive.
`COc1cccc(-c2nc(C(=O)NCCCN3CCOCC3)cc3c2[nH]c2ccccc23)c1` gave ERp5 inh inactive, RAD52 anneal inh 59, CAL PDZ FP-1 inactive, RAD54 branch inactive, CAL PDZ FP-2 inactive and DNA binder FP inactive.
C[C@H]1CN([C@@H](C)CO)C(=O)c2cc(-c3ccncc3)cnc2O[C@H]1CN(C)C(=O)c1ccc(F)cc1 was read as ERp5 inh inactive, RAD52 anneal inh inactive and RAD54 branch inactive.
`C=CCNc1nc(NCc2ccc(NC(C)=O)cc2)c2sc(-c3ccccc3)cc2n1` gave ERp5 inh inactive, RAD52 anneal inh inactive, RAD54 branch inactive and PDI turbidity inactive.
Screening C[C@H]1CN([C@@H](C)CO)C(=O)Cc2cc(NC(=O)CCN3CCOCC3)ccc2O[C@@H]1CN(C)CC1CC1 returned ERp5 inh inactive, RAD52 anneal inh inactive and RAD54 branch inactive.
Screening CO[C@H]1CN(C)C(=O)c2ccc(NC(=O)C3CCCCC3)cc2OC[C@@H](C)NC[C@@H]1C returned ERp5 inh inactive, RAD52 anneal inh inactive and RAD54 branch inactive.
C=CC[N@@+]12CC[C@]34c5ccccc5N5/C=C6\C7N(/C=C(\C53)[C@@H](C[C@@H]41)/C(=C/CO)C2)c1ccccc1[C@@]71CC[N@@+]2(CC=C)C/C(=C\CO)[C@@H]6C[C@@H]12 (some centres undefined) was read as ERp5 inh inactive, RAD52 anneal inh 69, CAL PDZ FP-1 inactive, RAD54 branch inactive, CAL PDZ FP-2 inactive, PDI turbidity inactive and DNA binder FP inactive.
COc1cccc(Oc2coc3cc(OC(=O)N4CCOCC4)ccc3c2=O)c1 was read as ERp5 inh inactive, RAD52 anneal inh inactive, CAL PDZ FP-1 inactive, CAL PDZ FP-2 inactive and PDI turbidity inactive.
`CCCS(=O)(=O)Nc1ccc(Nc2c3ccccc3nc3ccccc23)c(OC)c1` gave ERp5 inh inactive, RAD52 anneal inh 64, CAL PDZ FP-1 inactive, CAL PDZ FP-2 inactive, PDI turbidity inactive and DNA binder FP inconclusive.
COc1ccccc1N(Cc1ccccc1)S(=O)(=O)c1cccc(C(=O)NC2CC(C)(C)NC(C)(C)C2)c1 was read as ERp5 inh inactive, RAD52 anneal inh 57, CAL PDZ FP-1 inactive, CAL PDZ FP-2 inactive, PDI turbidity inactive and DNA binder FP inactive.
For C[C@@H]1CN([C@@H](C)CO)C(=O)c2cc(Br)cnc2O[C@@H]1CN(C)C(=O)c1ccccc1F the results were ERp5 inh inactive, RAD52 anneal inh inactive and RAD54 branch inactive.
`C[C@@H]1CCCCO[C@H](CN(C)Cc2ccc(C(=O)Nc3ccccc3N)cc2)[C@@H](C)CN([C@H](C)CO)C(=O)c2cc(NS(=O)(=O)c3ccccc3)ccc2O1` gave ERp5 inh inactive and RAD52 anneal inh inactive.
For c1ncc(-c2ccc(C3[C@@H]4CN(Cc5cocn5)C[C@H]3N4)cc2)cn1 (some centres undefined) the results were ERp5 inh inconclusive and RAD52 anneal inh inactive.
`Cc1cc(C)n(-c2nc(NCCN(C)C)c3c4c(sc3n2)CCCC4)n1` gave ERp5 inh inactive, RAD52 anneal inh 83, CAL PDZ FP-1 inactive, CAL PDZ FP-2 inactive, PDI turbidity inactive and DNA binder FP inactive.
`CCCCOc1cc(C(=O)OCCN(CC)CC)ccc1N` gave ERp5 inh inactive, RAD52 anneal inh 85!, CAL PDZ FP-1 inactive, RAD54 branch inactive, CAL PDZ FP-2 inactive, PDI turbidity inactive and DNA binder FP inactive.
CCN1CCN(Cc2c(C(=O)N/N=C(\C)c3ccc(Cl)cc3)nnn2-c2nonc2N)CC1 was read as ERp5 inh inactive, RAD52 anneal inh 94, CAL PDZ FP-1 inactive, RAD54 branch inactive, CAL PDZ FP-2 inactive, PDI turbidity inactive and DNA binder FP inactive.
